Source: PMC8359310 (British Journal of Clinical Pharmacology, 2020)

Key:
[1] = Clinical DDI study: plasma pharmacokinetics of probe drugs; details: for AUC(0-inf): AUCinf; for AUC(0-t): AUClast; for Tmax: median (min, max); for AUCinf geo‐mean ratio (90% CI) / AUClast geo‐mean ratio (90% CI) / Cmax geo‐mean ratio (90% CI): probe drug + capmatinib vs probe drug alone
p‐glycoprotein (P‐gp) = details: in vitro, cited from earlier work
[2] = Capmatinib plasma concentrations in DDI and post‐DDI phase; assay type: in vivo, human; details: 400 mg twice daily
[3] = cited from earlier work
[4] = Estimated maximum luminal concentration in the gut; design: species or system human; details: therapeutic dose 400 mg twice daily; dose/250 mL
[5] = target: organic anion transporting polypeptide (OATP) 1B1; details: read-out: Ki for OATP1B1; in vitro; ref data on file; cited from earlier work
[6] = one of the capmatinib studies; ref data on file; cited from earlier work
[7] = system: breast cancer resistant protein (BCRP); details: in vitro, cited from earlier work
Safety assessments = assay type: in vivo, human
[8] = system: breast cancer resistant protein (BCRP); test: In vitro inhibition of transporter BCRP by capmatinib; assay type: in vitro ADME; details: 400 mg twice daily
OATP1B3 = details: read-out: Ki for OATP1B3; in vitro; ref data on file; cited from earlier work
[9] = system: MET‐dysregulated advanced solid tumours; test: Antitumour activity by Investigator's assessment per RECIST 1.1; assay type: in vivo, human
Procedure, shortened: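 Adults (≥18 years) with refractory MET-dysregulated advanced solid tumours (amplification with gene copy number ≥4 by FISH or qPCR, IHC intensity +3 in ≥50% of tumour cells, or exon 14 deletion mutation). Test compound given orally at 400 mg twice daily, then continued on 21-day cycles. Investigator-read CT every 6 weeks. Patients stopping for other reasons were followed until progression, new therapy or death.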

[10] = human, in vivo, adjusted geo‐mean, probe drug + capmatinib, linear mixed effects model
[11] = human, in vivo, adjusted geo‐mean, probe drug alone, linear mixed effects model
[12] = human, in vivo, geo‐mean (geo‐CV%), probe drug + capmatinib 400 mg twice daily, Day 22, plasma
[13] = human, in vivo, geo‐mean (geo‐CV%), probe drug alone, Day 1, plasma
[14] = regardless of study drug relationship

SMILES: CC(C)c1nc(N(C)S(C)(=O)=O)nc(-c2ccc(F)cc2)c1/C=C/[C@@H](O)C[C@@H](O)CC(=O)O [rosuvastatin]
- increase of AUCinf on coadministration of capmatinib ([1]; compared to probe drug alone): 108%
- increase of AUClast on coadministration of capmatinib ([1]; compared to probe drug alone): 103%
- increase of Cmax on coadministration of capmatinib ([1]; compared to probe drug alone): 204%
- AUC(0-inf) [1, 10]: 156 ng·h/mL
- AUC(0-inf) [1, 11]: 75.2 ng·h/mL
- AUC(0-t) [1, 10]: 144 ng·h/mL
- AUC(0-t) [1, 11]: 71 ng·h/mL
- AUC(0-t) [1, 12]: 144 ng·h/mL
- AUC(0-t) [1, 13]: 71 ng·h/mL
- Cmax [1, 10]: 23.5 ng/mL
- Cmax [1, 11]: 7.72 ng/mL
- Cmax [1, 12]: 23.5 ng/mL
- Cmax [1, 13]: 7.72 ng/mL
- half-life ([1]; human, in vivo, T1/2, geo‐mean (geo‐CV%), probe drug alone, Day 1): 22 h
- Tmax ([1]; human, in vivo, probe drug + capmatinib 400 mg twice daily, Day 22): 1.55 h
- Tmax ([1]; human, in vivo, probe drug alone, Day 1): 2.04 h
- AUCinf geo‐mean ratio (90% CI) [1]: 2.08 (1.56, 2.76)
- AUClast geo‐mean ratio (90% CI) [1]: 2.03 (1.61, 2.56)
- Cmax geo‐mean ratio (90% CI) [1]: 3.04 (2.36, 3.92)
- AUCinf geo‐mean ratio (90% CI) ([1]; listed as Rosuvastatin): 2.08 (1.56–2.76)
- AUClast geo‐mean ratio (90% CI) ([1]; listed as Rosuvastatin): 2.03 (1.61–2.56)
- Cmax geo‐mean ratio (90% CI) ([1]; listed as Rosuvastatin): 3.04 (2.36–3.92)

SMILES: CNC(=O)c1ccc(-c2cnc3ncc(Cc4ccc5ncccc5c4)n3n2)cc1F [capmatinib]
- IC50 (p‐glycoprotein (P‐gp); read-out: IC50 for inhibition of P‐gp): 12 µM
- Ki (p‐glycoprotein (P‐gp); read-out: Ki for P‐gp, ref data on file): 12 µM
- geometric mean predose concentration ([2]; Cycle 2 Day 1 (post‐DDI phase)): 529 ng/mL
- geometric mean predose concentration ([2]; Day 22 (DDI phase)): 407 ng/mL
- concentration at 2 h ([2]; human, oral): 3960 ng/mL
- steady state expected to be reached by ([3]; consecutive twice daily dosing): ≤ 3 days
- time to maximum plasma concentration (Tmax) ([3]; oral administration): 1 to 2 h
- estimated maximum luminal concentration in the gut [4]: approximately 3880 μM
- Ki [5]: 5.1 µM
- cystatin C level following capmatinib treatment [6]: No change
- IC50 ([7]; read-out: IC50 for inhibition of BCRP): 16.4 µM
- Ki ([7]; read-out: Ki for BCRP, ref data on file): 8.2 µM
- patients with AEs leading to study drug discontinuation (Safety assessments; all events grade 3/4): 9.4%
- patients with treatment‐related AEs (Safety assessments; all grades): 78.1%
- treatment‐related asthenia, patients (Safety assessments; all grades): 18.8%
- treatment‐related dyspepsia, patients (Safety assessments; all grades): 15.6%
- treatment‐related nausea, patients (Safety assessments; all grades): 34.4%
- treatment‐related peripheral oedema, patients (Safety assessments; all grades): 12.5%
- treatment‐related vomiting, patients (Safety assessments; all grades): 34.4%
- nausea leading to dose adjustment or dose interruption, patients (Safety assessments; both Grade ≤2): 6.3%
- alterations in the electrocardiograph (Safety assessments; in vivo): No clinically relevant alterations
- on‐treatment deaths (Safety assessments; in vivo): 18.8%
- on‐treatment deaths due to AE (respiratory tract infection) (Safety assessments; in vivo): 3.1%
- on‐treatment deaths due to AEs with disease progression as contributing reason (Safety assessments; in vivo): 9.4%
- on‐treatment deaths due to disease progression (Safety assessments; in vivo): 6.3%
- other treatment‐related SAEs: anaemia, abdominal pain and malaise, each (Safety assessments; in vivo): 1 patient
- patients who died during the study (Safety assessments; in vivo): 25.0%
- patients with AEs requiring dose adjustment or study drug interruption (Safety assessments; in vivo): 40.6%
- patients with treatment‐related Grade 3/4 AEs (Safety assessments; in vivo): 25.0%
- patients with treatment‐related SAEs (Safety assessments; in vivo): 12.5%
- treatment‐related Grade 3/4 vomiting, patients (Safety assessments; in vivo): 6.3%
- treatment‐related SAE vomiting, patients (Safety assessments; in vivo): 9.4%
- Abdominal pain upper, Grade 3/4 (Safety assessments; [14]): 0 n (%)
- Abdominal pain upper, all grades (Safety assessments; [14]): 4 (12.5) n (%)
- Abdominal pain, Grade 3/4 (Safety assessments; [14]): 1 (3.1) n (%)
- Abdominal pain, all grades (Safety assessments; [14]): 3 (9.4) n (%)
- Anaemia, Grade 3/4 (Safety assessments; [14]): 3 (9.4) n (%)
- Anaemia, all grades (Safety assessments; [14]): 7 (21.9) n (%)
- Asthenia, Grade 3/4 (Safety assessments; [14]): 2 (6.3) n (%)
- Asthenia, all grades (Safety assessments; [14]): 14 (43.8) n (%)
- Back pain, Grade 3/4 (Safety assessments; [14]): 1 (3.1) n (%)
- Back pain, all grades (Safety assessments; [14]): 6 (18.8) n (%)
- Blood albumin decreased, Grade 3/4 (Safety assessments; [14]): 1 (3.1) n (%)
- Blood albumin decreased, all grades (Safety assessments; [14]): 2 (6.3) n (%)
- Candida infection, Grade 3/4 (Safety assessments; [14]): 0 n (%)
- Candida infection, all grades (Safety assessments; [14]): 2 (6.3) n (%)
- Constipation, Grade 3/4 (Safety assessments; [14]): 0 n (%)
- Constipation, all grades (Safety assessments; [14]): 13 (40.6) n (%)
- Cough, Grade 3/4 (Safety assessments; [14]): 0 n (%)
- Cough, all grades (Safety assessments; [14]): 5 (15.6) n (%)
- Decreased appetite, Grade 3/4 (Safety assessments; [14]): 1 (3.1) n (%)
- Decreased appetite, all grades (Safety assessments; [14]): 7 (21.9) n (%)
- Depression, Grade 3/4 (Safety assessments; [14]): 0 n (%)
- Depression, all grades (Safety assessments; [14]): 2 (6.3) n (%)
- Diarrhoea, Grade 3/4 (Safety assessments; [14]): 1 (3.1) n (%)
- Diarrhoea, all grades (Safety assessments; [14]): 6 (18.8) n (%)
- Dyspepsia, Grade 3/4 (Safety assessments; [14]): 0 n (%)
- Dyspepsia, all grades (Safety assessments; [14]): 7 (21.9) n (%)
- Dyspnoea, Grade 3/4 (Safety assessments; [14]): 2 (6.3) n (%)
- Dyspnoea, all grades (Safety assessments; [14]): 6 (18.8) n (%)
- Fatigue, Grade 3/4 (Safety assessments; [14]): 0 n (%)
- Fatigue, all grades (Safety assessments; [14]): 4 (12.5) n (%)
- Headache, Grade 3/4 (Safety assessments; [14]): 0 n (%)
- Headache, all grades (Safety assessments; [14]): 2 (6.3) n (%)
- Hypotension, Grade 3/4 (Safety assessments; [14]): 1 (3.1) n (%)
- Hypotension, all grades (Safety assessments; [14]): 2 (6.3) n (%)
- Increased blood bilirubin, Grade 3/4 (Safety assessments; [14]): 1 (3.1) n (%)
- Increased blood bilirubin, all grades (Safety assessments; [14]): 5 (15.6) n (%)
- Lymphocyte count decreased, Grade 3/4 (Safety assessments; [14]): 1 (3.1) n (%)
- Lymphocyte count decreased, all grades (Safety assessments; [14]): 2 (6.3) n (%)
- Nausea, Grade 3/4 (Safety assessments; [14]): 2 (6.3) n (%)
- Nausea, all grades (Safety assessments; [14]): 18 (56.3) n (%)
- Oedema peripheral, Grade 3/4 (Safety assessments; [14]): 0 n (%)
- Oedema peripheral, all grades (Safety assessments; [14]): 9 (28.1) n (%)
- Pulmonary embolism, Grade 3/4 (Safety assessments; [14]): 3 (9.4) n (%)
- Pulmonary embolism, all grades (Safety assessments; [14]): 3 (9.4) n (%)
- Pyrexia, Grade 3/4 (Safety assessments; [14]): 1 (3.1) n (%)
- Pyrexia, all grades (Safety assessments; [14]): 8 (25.0) n (%)
- Rash, Grade 3/4 (Safety assessments; [14]): 0 n (%)
- Rash, all grades (Safety assessments; [14]): 2 (6.3) n (%)
- Respiratory tract infection, Grade 3/4 (Safety assessments; [14]): 1 (3.1) n (%)
- Respiratory tract infection, all grades (Safety assessments; [14]): 5 (15.6) n (%)
- Total adverse events, Grade 3/4 (Safety assessments; [14]): 18 (56.3) n (%)
- Total adverse events, all grades (Safety assessments; [14]): 32 (100) n (%)
- Urinary tract infection, Grade 3/4 (Safety assessments; [14]): 0 n (%)
- Urinary tract infection, all grades (Safety assessments; [14]): 3 (9.4) n (%)
- Vertigo, Grade 3/4 (Safety assessments; [14]): 0 n (%)
- Vertigo, all grades (Safety assessments; [14]): 2 (6.3) n (%)
- Vitamin K decreased, Grade 3/4 (Safety assessments; [14]): 1 (3.1) n (%)
- Vitamin K decreased, all grades (Safety assessments; [14]): 3 (9.4) n (%)
- Vomiting, Grade 3/4 (Safety assessments; [14]): 2 (6.3) n (%)
- Vomiting, all grades (Safety assessments; [14]): 13 (40.6) n (%)
- Weight decreased, Grade 3/4 (Safety assessments; [14]): 0 n (%)
- Weight decreased, all grades (Safety assessments; [14]): 2 (6.3) n (%)
- anaemia, Grade 3/4, patients (Safety assessments; [14]): 9.4%
- anaemia, all grades, patients (Safety assessments; [14]): 21.9%
- asthenia, Grade 3/4, patients (Safety assessments; [14]): 6.3%
- asthenia, all grades, patients (Safety assessments; [14]): 43.8%
- constipation, all grades, patients (Safety assessments; [14]): 40.6%
- decreased appetite, all grades, patients (Safety assessments; [14]): 21.9%
- dyspepsia, all grades, patients (Safety assessments; [14]): 21.9%
- dyspnoea, Grade 3/4, patients (Safety assessments; [14]): 6.3%
- nausea, Grade 3/4, patients (Safety assessments; [14]): 6.3%
- nausea, all grades, patients (Safety assessments; [14]): 56.3%
- patients with Grade 3/4 AEs (Safety assessments; [14]): 56.3%
- patients with Grade 3/4 SAEs (Safety assessments; [14]): 40.6%
- patients with SAEs of any grade (Safety assessments; [14]): 53.1%
- peripheral oedema, all grades, patients (Safety assessments; [14]): 28.1%
- pulmonary embolism, Grade 3/4, patients (Safety assessments; [14]): 9.4%
- pyrexia, all grades, patients (Safety assessments; [14]): 25%
- vomiting, Grade 3/4, patients (Safety assessments; [14]): 6.3%
- vomiting, all grades, patients (Safety assessments; [14]): 40.6%
- enrolled patients who experienced at least 1 AE (Safety assessments; regardless of study drug relationship, 32 enrolled): 32 patients
- serum creatinine change (Safety assessments; some subjects, none clinically relevant or reported as AE): low‐grade creatinine increase
- maximum luminal gut concentration relative to Ki for BCRP [8]: > 300 fold
- Ki (OATP1B3): 5.2 µM
- Best overall response: Progressive disease (PD) ([9]; all patients n = 32): 17 (53.1) n (%)
- Best overall response: Unknown ([9]; all patients n = 32): 7 (21.9) n (%)
- complete response (CR) or partial response (PR) ([9]; all patients n = 32): No patient
- disease control rate (CR + PR + SD) ([9]; in vivo): 25%
- patients with PD as best overall response ([9]; in vivo): 53.1%
- patients with stable disease as best overall response ([9]; in vivo): 25%
- patients with unknown response ([9]; in vivo): 21.9%
